ANO1 activ = activators or potentiators of mouse TMEM16A chloride channel; Q8BHY3; B-score at 10 µM; 0.3% of 340,000 active; HEK293 TMEM16A/YFP-H148Q/I152L, iodide quench fluorescence; active compounds read low;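 active = fluorescence-ratio B-score plate-corrected deviation score at least 3 library SD below zero, with starting fluorescence score within 5 deviations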;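 note: channel opened by trigger with iodide after compound preincubation; score built on the fluorescence ratio of max minus min over baseline; more negative score means more quench and so TMEM16A activation or potentiation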
IMP-1 inhibitor = blocks Pseudomonas aeruginosa IMP-1 metallo-beta-lactamase. purified IMP-1, nitrocefin hydrolysis, epi-absorbance fluorescence. inhibition, % at 5.6 µM. 0.45% of 290,000 active;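 active = inhibition above the mean plus 3 SD of all compounds in the same screening run, cut at about 4.5% in these data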;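 note: 0% = IMP-1 with DMSO and 100% = DMSO wells lacking enzyme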
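system = purified recombinant IMP-1 beta-lactamase | amount = 0.2 nM IMP-1, as dispensed | medium = HEPES buffer pH 7.1 with ZnSO4 and Brij 35 | times = 25 °C, 15 min preincubation, 25 min reaction | detection = plate fluorescence quenching by hydrolysis product, ex 480/em 530 nm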
CHT inh = human CHT choline transport inhibition; Q9GZV3; CHT-expressing cells, membrane potential dye, choline response; active compounds read low; 0.86% of 310,000 active; B-score at 10 µM;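 active = B-score over 3 SD under the library average, and starting fluorescence ratio not unusually high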;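 note: choline stimulus applied at its EC90 after an EC20 pre-addition; B-score computed on integrated fluorescence ratio after choline addition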
Target sequence (Q9GZV3 whole entry, looked up): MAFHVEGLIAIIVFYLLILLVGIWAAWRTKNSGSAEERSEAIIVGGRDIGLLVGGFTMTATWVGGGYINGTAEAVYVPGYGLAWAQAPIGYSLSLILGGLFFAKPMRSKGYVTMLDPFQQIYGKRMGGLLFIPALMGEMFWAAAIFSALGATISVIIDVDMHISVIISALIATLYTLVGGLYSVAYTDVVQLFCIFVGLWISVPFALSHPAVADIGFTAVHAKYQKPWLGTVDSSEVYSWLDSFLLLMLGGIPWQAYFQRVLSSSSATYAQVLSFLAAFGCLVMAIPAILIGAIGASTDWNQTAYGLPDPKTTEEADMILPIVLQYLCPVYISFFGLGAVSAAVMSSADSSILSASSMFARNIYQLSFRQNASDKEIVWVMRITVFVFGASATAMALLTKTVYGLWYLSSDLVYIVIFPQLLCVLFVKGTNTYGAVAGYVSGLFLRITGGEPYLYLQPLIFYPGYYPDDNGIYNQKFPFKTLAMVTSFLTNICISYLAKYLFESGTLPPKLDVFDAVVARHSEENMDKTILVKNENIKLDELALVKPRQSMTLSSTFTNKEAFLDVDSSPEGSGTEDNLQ
VIM-2 inhibitor = inhibitors of Pseudomonas aeruginosa VIM-2 metallo-beta-lactamase; purified VIM-2, nitrocefin hydrolysis, epi-absorbance fluorescence; inhibition, % at 5.6 µM; 0.89% of 290,000 active; AID 1527;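 active = inhibition above the mean of all tested compounds plus 3 SD, cutoff set per screening run, cut at about 7.5% in these data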;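 note: red hydrolysis product quenches plate fluorescence so inhibitors raise well fluorescence; 0% = enzyme with DMSO and 100% = DMSO without enzyme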
TMEM16A inh = blocks the mouse calcium-activated chloride channel TMEM16A; HEK293 TMEM16A/YFP iodide influx fluorescence, ionomycin; 1.2% of 310,000 active; AID 588511; Q8BHY3; normalized B-score (activity score, 25-100; higher = stronger inhibition) at 10 µM;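 active = ratio plate-corrected score three or more library SD toward inhibition, starting fluorescence score within five deviations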;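 note: score derived from kinetic fluorescence span divided by baseline fluorescence per well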
CHT allo act = human CHT allosteric activation; Q9GZV3; CHT-expressing cells, membrane potential dye, choline EC20; active compounds read high; LV-AA mutant CHT in HEK293 cells; B-score at 10 µM; 0.49% of 310,000 active; AID 488977;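 active = initial fluorescence not abnormally high and integrated response B-score, plate-corrected, over 3 SD above library mean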
CHT activ conf = confirmation of human choline transporter (CHT) activators; shares compounds with CHT allo act; CHT-expressing cells, membrane potential dye fluorescence (FDSS); % of choline EC20–EC90 response window; HEK293 expressing CHT LV-AA mutant; choline added at its EC20; activation, % at 10 µM; 91% of 2,500 active;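 active = primary screen active, with duplicate mean activation above negative control mean plus 3 SD, cut at about 11% in these data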
HEK293 MP dye = counter-screen for CHT activators: effect in parental HEK293 cells; shares compounds with CHT allo act; membrane potential dye fluorescence (FDSS); measured after EC20 choline addition; ratio readout change at 10 µM, hits read low; 62% of 2,500 active;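 active = duplicate-averaged ratio beyond 3 SD from buffer wells, up or down, though filed actives are nearly all decreases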
* = called active by the depositor; i = inactive; x = no result given. Sampled rows, rich in hits. Any-hit rate of the full collection: about 3.4%.

SMILES	ANO1 activ	IMP-1 inhibitor	CHT inh	VIM-2 inhibitor	TMEM16A inh	CHT allo act	CHT activ conf	HEK293 MP dye
C/C(CCC(C)C)=N\Nc1cc(C)c2ccccc2n1	i	-3	i	0	i	7.4*	52*	i
COc1ccc(N=C2SCC(=O)N2CCc2ccc(OC)c(OC)c2)cc1	i	-4	i	-2	i	i	x	x
COc1ccc2oc(=N)c(C(=O)Nc3ccccc3Cl)cc2c1	i	-4	i	0	i	i	x	x
COc1ccc2c(c1)N1CCN=C1N2C	i	-5	i	-2	i	8.9*	65*	-65*
COCC1=C(C(=O)OC)C(c2cccs2)n2ncnc2N1 (configuration not stated)	i	-3	i	-3	i	i	x	x
CN1CCN(c2nc3c(c(=O)[nH]c(=O)n3C)n2CCCSc2nnnn2-c2ccccc2)CC1	i	-3	i	1	i	6.6*	47*	-49*
COc1cc(C2C(C#N)=C(N)Oc3cc(N)ccc32)cc(OC)c1OC (configuration not stated)	i	-5	i	0	i	7.7*	40*	i
C[n+]1c2n(c3ccccc31)N=C(c1ccccc1)CS2	i	-1	i	-1	i	7.1*	58*	-55*
O=[N+]([O-])c1ccc(S(=O)(=O)Nc2ccc(-c3ccc(N4CCCC4)nn3)cc2)cc1	i	x	i	x	i	i	15*	i
COC1=CC(=Cc2c(N)n3nc(CC(=O)N4CCCCC4)sc3nc2=O)C=C(OC)C1=O	i	-1	i	3	i	i	x	x
O=C(CSc1ccc2nnc(-c3cccnc3)n2n1)N1CCOCC1	i	0	i	0	i	7.1*	30*	-26*
C[n+]1c2n(c3ccccc31)N=C(c1ccc(-c3ccccc3)cc1)CS2	i	3	i	0	i	7.9*	40*	-35*
CC(=O)c1ccc(NC(=O)Nc2ccncc2)cc1	i	-3	i	-2	i	i	34*	-38*
COc1ccc(-c2c(-c3cc(OC)c(OC)c(OC)c3)noc2C)cn1	i	-1	i	0	i	6.7*	33*	i
CCN(CC)CCCNC(=O)c1cc2c(-c3ccc(Cl)cc3)nn(C)c2s1	i	-1	i	-1	i	i	x	x
CCn1c(C)[n+](CCOCC[n+]2c(C)n(CC)c3cc(Cl)c(Cl)cc32)c2cc(Cl)c(Cl)cc21	i	2	i	0	i	6.7*	31*	-49*
c1ccc2c(SCc3cn4ccccc4n3)nncc2c1	i	-2	i	1	i	7.7*	39*	-37*
O=C(/C=C/c1ccccc1)NCCS(=O)(=O)N1CCN(c2ccc(F)cc2)CC1	i	x	i	x	i	i	x	x
Cn1c(=O)c2c(nc(N3CCc4ccccc4C3)n2Cc2ccc(Br)cc2)n(C)c1=O	i	-3	i	-3	i	i	28*	-26*
COc1cc(/C=C/C(=O)NC(C)CCc2ccccc2)cc(OC)c1OC (configuration not stated)	i	-2	i	-3	i	i	0	i
CCOc1ccccc1NC(=O)CSc1nc2cccnc2n1C	i	-4	i	1	i	i	x	x
Cc1ccc2ccc3ccc(C)nc3c2n1	i	0	i	8.6*	i	11*	67*	-75*
Nc1nonc1C(=O)NCCNCc1cc(Br)ccc1OCc1ccccc1F	i	2	i	1	100*	i	22*	i
Cc1cc(C)n2[nH]c(=O)c(N=Nc3ccc(S(N)(=O)=O)cc3)c2n1	i	-7	i	-6	i	9.2*	70*	-81*
Oc1ccccc1N=Nc1nc(-c2ccccc2)c(-c2ccccc2)[nH]1	i	-5	i	-6	i	i	0	i
SMILES	ANO1 activ	IMP-1 inhibitor	CHT inh	VIM-2 inhibitor	TMEM16A inh	CHT allo act	CHT activ conf	HEK293 MP dye
CN(C)C(/C=C/Nc1ccc(Br)cc1)=C(C#N)C#N	i	-2	i	-2	i	7.3*	20*	-50*
Cc1ccccc1C(=O)NNC(=O)C1CC(=O)N(c2ccc3c(c2)OCCO3)C1 (configuration not stated)	i	x	x	x	x	x	x	x
O=C(COc1ccc(F)cc1)Nc1nnc(S(=O)(=O)N2CCCC2)s1	i	-3	i	-3	i	i	x	x
O=C(NNC(=O)C1CCC1)c1ccccc1F	i	x	i	x	i	i	x	x
C=CCn1c(SCc2c(C)noc2C)nc2ccccc2c1=O	i	-3	i	4	i	6.6*	27*	i
CCN(CC)S(=O)(=O)c1ccc(NC(=O)c2ccc(OCC3CCCO3)cc2)cc1 (configuration not stated)	i	x	x	x	x	x	x	x
Cc1ccc2nc(N=C(N)N)nc(C)c2c1	i	-1	i	11*	i	i	56*	-55*
O=C(NC1CCN(S(=O)(=O)c2cccc(Cl)c2)CC1)C1CCCCC1	i	0	i	0	i	i	x	x
O=c1c2ccccc2n(CC(O)CN2CCCCC2)c2ccccc12 (configuration not stated)	i	-1	i	-1	i	6.3*	44*	-39*
COc1ccc(C(CNC(=O)CSc2ccccc2F)N2CCOCC2)cc1 (configuration not stated)	i	x	i	x	i	i	x	x
COCCn1c(=O)c2c(nc3n2CC(C)CN3Cc2ccccc2)n(C)c1=O (configuration not stated)	i	-3	i	6	i	i	x	x
Cc1cc(NC(=O)CSc2ccc3nnc(-c4cccs4)n3n2)no1	i	-6	i	1	i	9.9*	22*	-33*
COc1cccc(C2C(C#N)=C(N)N(N(C)C)C3=C2C(=O)CC(C)(C)C3)c1OC (configuration not stated)	i	-4	i	-2	i	i	x	x
COc1ccc2c(c1)c1c3n2CCN(C)C3=NCC1	i	0	i	1	i	i	53*	-60*
Cc1c(N(C)C)nc2ccccc2c1N	i	-3	i	2	i	7*	53*	-58*

Bioassay records from PubChem BioAssay.
